{"source": "ChEMBL document CHEMBL4017509", "about": "“A Dual Modulator of Farnesoid X Receptor and Soluble Epoxide Hydrolase To Counter Nonalcoholic Steatohepatitis” (J Med Chem, 2017)", "key": {"[1]": {"target": "Retinoic acid receptor RXR-beta (Homo sapiens) (UniProt P28702)", "sequence (P28702 whole entry, the tested form may be a part)": "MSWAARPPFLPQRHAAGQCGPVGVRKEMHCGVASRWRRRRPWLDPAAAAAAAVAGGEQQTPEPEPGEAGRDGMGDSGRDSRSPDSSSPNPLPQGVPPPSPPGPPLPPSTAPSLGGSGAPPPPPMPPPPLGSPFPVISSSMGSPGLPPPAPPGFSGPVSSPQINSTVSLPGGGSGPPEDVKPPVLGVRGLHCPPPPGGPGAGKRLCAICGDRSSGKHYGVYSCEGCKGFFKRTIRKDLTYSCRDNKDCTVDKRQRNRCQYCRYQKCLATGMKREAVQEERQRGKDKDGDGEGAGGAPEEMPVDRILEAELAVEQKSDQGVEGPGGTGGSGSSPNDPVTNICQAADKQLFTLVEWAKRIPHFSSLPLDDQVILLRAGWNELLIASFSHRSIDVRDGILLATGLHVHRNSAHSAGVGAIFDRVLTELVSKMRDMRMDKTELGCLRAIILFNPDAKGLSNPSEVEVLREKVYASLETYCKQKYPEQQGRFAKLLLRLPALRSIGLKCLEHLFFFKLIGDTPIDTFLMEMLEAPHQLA", "assay": "Transactivation of human GAL4-fused RXRbeta ligand binding domain expressed in […] cells at 10 uM after 12 to 14 hrs by dual-glo luciferase reporter gene assay", "format": "cell-based", "in_short": "(§1)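 HEK293T cells in DMEM/10% FCS, Opti-MEM before Lipofectamine LTX transfection with pFR-Luc reporter, pRL-SV40 and pFA-CMV GAL4–LBD plasmid. 5 h later compound in 0.1% DMSO, Opti-MEM, overnight (12−14 h). Dual luciferase; firefly/renilla ×1000 = RLU, fold over DMSO control; triplicates, ≥3 independent repeats.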"}, "[2]": {"target": "Peroxisome proliferator-activated receptor delta (Homo sapiens) (UniProt Q03181)", "sequence (Q03181 whole entry, the tested form may be a part)": "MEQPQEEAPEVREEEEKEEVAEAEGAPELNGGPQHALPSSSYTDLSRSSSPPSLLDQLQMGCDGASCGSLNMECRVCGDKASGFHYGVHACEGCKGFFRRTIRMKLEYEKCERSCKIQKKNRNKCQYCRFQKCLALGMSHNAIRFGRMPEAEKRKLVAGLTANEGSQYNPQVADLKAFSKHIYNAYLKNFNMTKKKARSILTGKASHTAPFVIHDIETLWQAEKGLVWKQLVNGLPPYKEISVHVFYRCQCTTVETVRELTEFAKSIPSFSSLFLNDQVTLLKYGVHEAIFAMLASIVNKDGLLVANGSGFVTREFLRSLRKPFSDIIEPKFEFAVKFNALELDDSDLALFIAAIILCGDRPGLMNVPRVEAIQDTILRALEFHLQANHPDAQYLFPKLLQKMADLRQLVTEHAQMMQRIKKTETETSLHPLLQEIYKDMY", "assay": "Transactivation of human GAL4-fused PPARdelta ligand binding domain expressed in […] cells at 10 uM after 12 to 14 hrs by dual-glo luciferase reporter gene assay", "format": "cell-based", "in_short": "as §1"}, "[3]": {"assay": "Metabolic stability in Sprague-Dawley rat liver microsomes assessed as compound remaining at 10 uM after 60 mins by HPLC analysis", "format": "ADME, microsome", "details": "read-out: Stability"}, "[4]": {"target": "T1, Peroxisome proliferator-activated receptor gamma (Homo sapiens) (UniProt P37231)", "T1 sequence (whole entry)": "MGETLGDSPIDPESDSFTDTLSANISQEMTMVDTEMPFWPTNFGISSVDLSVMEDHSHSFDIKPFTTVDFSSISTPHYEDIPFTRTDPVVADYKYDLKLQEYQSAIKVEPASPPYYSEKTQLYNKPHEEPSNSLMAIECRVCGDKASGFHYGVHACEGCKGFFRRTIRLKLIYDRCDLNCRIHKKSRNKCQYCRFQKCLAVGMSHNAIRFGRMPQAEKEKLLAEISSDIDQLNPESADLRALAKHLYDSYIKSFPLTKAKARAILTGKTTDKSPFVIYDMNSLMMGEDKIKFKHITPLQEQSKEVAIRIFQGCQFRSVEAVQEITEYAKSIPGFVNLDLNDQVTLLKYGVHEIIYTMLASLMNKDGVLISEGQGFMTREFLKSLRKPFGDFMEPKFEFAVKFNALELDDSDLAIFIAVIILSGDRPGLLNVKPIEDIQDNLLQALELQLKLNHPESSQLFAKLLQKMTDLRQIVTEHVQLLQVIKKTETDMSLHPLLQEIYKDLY", "assay": "Transactivation of human GAL4-fused PPARgamma ligand binding domain expressed in HEL293T cells at 10 uM after 12 to 14 hrs by dual-glo luciferase reporter gene assay relative to pioglitazone", "format": "cell-based"}, "[5]": {"target": "G-protein coupled bile acid receptor 1 (Homo sapiens) (UniProt Q8TDU6)", "sequence (Q8TDU6 whole entry)": "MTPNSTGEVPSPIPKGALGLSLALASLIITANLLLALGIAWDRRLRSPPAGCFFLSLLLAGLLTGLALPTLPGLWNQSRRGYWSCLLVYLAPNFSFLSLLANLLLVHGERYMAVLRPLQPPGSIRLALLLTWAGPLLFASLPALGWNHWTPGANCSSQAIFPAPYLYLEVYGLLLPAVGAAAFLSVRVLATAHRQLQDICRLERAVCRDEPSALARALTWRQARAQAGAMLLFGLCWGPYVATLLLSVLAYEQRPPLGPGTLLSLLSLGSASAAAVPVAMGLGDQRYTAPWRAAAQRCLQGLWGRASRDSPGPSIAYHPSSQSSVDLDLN", "assay": "Agonist activity at TGR5 (unknown origin) at 10 uM"}, "[6]": {"target": "T2, Bile acid receptor (Homo sapiens) (UniProt Q96RI1)", "T2 sequence (whole entry)": "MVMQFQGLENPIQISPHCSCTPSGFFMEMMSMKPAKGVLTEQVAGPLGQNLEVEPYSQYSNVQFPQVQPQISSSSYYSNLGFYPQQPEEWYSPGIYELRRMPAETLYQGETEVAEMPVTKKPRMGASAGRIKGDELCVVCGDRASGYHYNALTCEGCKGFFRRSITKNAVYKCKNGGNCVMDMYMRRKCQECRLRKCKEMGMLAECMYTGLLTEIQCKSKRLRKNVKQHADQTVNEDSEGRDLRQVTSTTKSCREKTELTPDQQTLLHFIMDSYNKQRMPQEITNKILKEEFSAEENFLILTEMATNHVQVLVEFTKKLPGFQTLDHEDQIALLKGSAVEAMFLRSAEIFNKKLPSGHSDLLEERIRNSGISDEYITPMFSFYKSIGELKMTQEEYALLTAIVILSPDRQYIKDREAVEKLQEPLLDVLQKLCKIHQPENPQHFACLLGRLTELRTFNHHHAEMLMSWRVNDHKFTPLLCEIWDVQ", "assay": "Transactivation of FXR in human HepG2 cells assessed as BSEP mRNA expression at 1 uM after 8 to 16 hrs by SYBR green based qRT-PCR analysis relative to DMSO control", "format": "cell-based", "in_short": "(§2)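 HepG2 cells incubated with test compound (0.1 and 1 μM) or 0.1% DMSO for 8 or 16 h, washed in cold PBS, RNA extracted; target mRNA by SYBR Green qRT-PCR, duplicate samples, ≥4 independent experiments; comparative ΔΔCt with GAPDH reference, vehicle set as 100%.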"}, "[7]": {"target": "Retinoic acid receptor beta (Homo sapiens) (UniProt P10826)", "sequence (P10826 whole entry, the tested form may be a part)": "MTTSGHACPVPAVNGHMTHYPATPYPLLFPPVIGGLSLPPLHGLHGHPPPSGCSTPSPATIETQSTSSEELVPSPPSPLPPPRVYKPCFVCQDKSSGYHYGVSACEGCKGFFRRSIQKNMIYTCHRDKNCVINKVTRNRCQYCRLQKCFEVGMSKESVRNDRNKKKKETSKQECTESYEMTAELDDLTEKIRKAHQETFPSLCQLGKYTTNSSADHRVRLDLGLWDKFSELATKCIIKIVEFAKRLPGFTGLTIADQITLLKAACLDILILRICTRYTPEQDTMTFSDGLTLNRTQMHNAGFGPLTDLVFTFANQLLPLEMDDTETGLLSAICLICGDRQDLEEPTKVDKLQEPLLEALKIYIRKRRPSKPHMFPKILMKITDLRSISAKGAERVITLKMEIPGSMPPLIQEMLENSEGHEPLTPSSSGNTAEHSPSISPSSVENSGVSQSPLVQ", "assay": "Transactivation of human GAL4-fused RARbeta ligand binding domain expressed in […] cells at 10 uM after 12 to 14 hrs by dual-glo luciferase reporter gene assay", "format": "cell-based", "in_short": "as §1"}, "[8]": {"system": "MDM", "assay": "Effect on IL-10 levels in LPS-stimulated primary human MDM at 0.01 uM after 16 hrs by cytometric bead array method", "format": "functional, cell-based", "in_short": "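Blood monocytes isolated by dextran sedimentation and Nycoprep gradient, adherence-selected 1 h, differentiated with GM-CSF 10 ng/mL for 7 days plus IFNγ 10 ng/mL for last 48 h. Stimulated with LPS 100 ng/mL plus compound for 16 h; supernatant IL-10 and IL-12p70 measured by cytometric bead array flow cytometry.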"}, "[9]": {"system": "Liver", "assay": "Drug metabolism in Sprague-Dawley rat liver microsomes assessed as 4-tert-butyl-N-(2-chloro-4-(methylsulfonamido)benzyl)-2-hydroxybenzamide formation at 10 uM preincubated with NADPH regenerating system for 5 mins followed by addition of liver microsomes by LC-MS/MS method", "format": "ADME, microsome"}, "[10]": {"target": "Retinoic acid receptor gamma (Homo sapiens) (UniProt P13631)", "sequence (P13631 whole entry, the tested form may be a part)": "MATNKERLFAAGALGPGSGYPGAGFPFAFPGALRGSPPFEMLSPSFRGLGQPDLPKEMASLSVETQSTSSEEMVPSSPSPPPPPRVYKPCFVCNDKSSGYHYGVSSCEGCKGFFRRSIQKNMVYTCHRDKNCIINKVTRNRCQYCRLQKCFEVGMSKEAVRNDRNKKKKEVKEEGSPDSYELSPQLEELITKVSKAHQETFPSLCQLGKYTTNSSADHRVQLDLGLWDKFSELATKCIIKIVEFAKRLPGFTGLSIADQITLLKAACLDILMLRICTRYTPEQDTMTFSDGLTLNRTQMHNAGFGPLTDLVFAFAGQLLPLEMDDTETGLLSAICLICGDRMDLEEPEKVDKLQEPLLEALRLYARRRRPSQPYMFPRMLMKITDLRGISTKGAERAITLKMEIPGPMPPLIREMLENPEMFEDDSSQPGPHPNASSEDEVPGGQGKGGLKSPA", "assay": "Transactivation of human GAL4-fused RARgamma ligand binding domain expressed in […] cells at 10 uM after 12 to 14 hrs by dual-glo luciferase reporter gene assay", "format": "cell-based", "in_short": "as §1"}, "[11]": {"target": "T2, Bile acid receptor (Homo sapiens)", "assay": "Transactivation of FXR in human HepG2 cells assessed as FGF19 mRNA expression at 1 uM after 8 to 16 hrs by SYBR green based qRT-PCR analysis relative to DMSO control", "format": "cell-based", "in_short": "as §2"}, "[12]": {"target": "T2, Bile acid receptor (Homo sapiens)", "assay": "Transactivation of human FXR expressed in human HeLa cells co-expressing BSEP at 50 uM after 24 hrs by dual-glo luciferase reporter gene assay relative to GW4064", "format": "cell-based", "in_short": "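HeLa cells in DMEM/10% FCS at 37 °C, 5% CO2; switched to 0.5% charcoal-stripped FCS before calcium phosphate co-transfection with pcDNA3-hFXR, pSG5-hRXR, BSEP promoter–firefly luciferase reporter and pRL-SV40 renilla. Compound in 0.1% DMSO, phenol red-free medium, 24 h.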"}, "[13]": {"target": "T3, Bile acid receptor (Homo sapiens, UniProt Q96RI1)", "T3 sequence (Q96RI1 whole entry)": "T2 sequence (whole entry)", "assay": "Transactivation of FXR in human HepG2 cells assessed as CYP7A1 mRNA expression at 0.1 uM after 8 to 16 hrs by SYBR green based qRT-PCR analysis relative to DMSO control", "format": "ADME, cell-based", "in_short": "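HepG2 cells incubated with compound (0.1 or 1 μM) or 0.1% DMSO for 8 or 16 h, washed with cold PBS, RNA extracted. Quantified by SYBR Green real-time PCR, duplicate samples, at least four independent experiments. ΔΔCt method with GAPDH as reference gene. Expressed as % of vehicle (set to 100%), mean ± SEM.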"}, "[14]": {"target": "Nuclear receptor subfamily 1 group I member 2 (Homo sapiens, UniProt O75469)", "sequence (O75469 whole entry, the tested form may be a part)": "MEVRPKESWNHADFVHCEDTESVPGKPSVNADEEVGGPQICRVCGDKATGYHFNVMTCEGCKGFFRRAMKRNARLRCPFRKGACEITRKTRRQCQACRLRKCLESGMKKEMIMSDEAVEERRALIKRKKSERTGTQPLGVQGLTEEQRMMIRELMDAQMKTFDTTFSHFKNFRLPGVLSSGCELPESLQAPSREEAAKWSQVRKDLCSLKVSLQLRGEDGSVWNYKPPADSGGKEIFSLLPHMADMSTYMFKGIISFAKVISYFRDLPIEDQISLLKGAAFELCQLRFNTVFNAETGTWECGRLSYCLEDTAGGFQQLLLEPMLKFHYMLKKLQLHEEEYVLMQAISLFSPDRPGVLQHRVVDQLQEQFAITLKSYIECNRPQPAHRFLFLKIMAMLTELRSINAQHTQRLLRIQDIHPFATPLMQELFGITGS", "assay": "Transactivation of human GAL4-fused PXR ligand binding domain expressed in […] cells at 10 uM after 12 to 14 hrs by dual-glo luciferase reporter gene assay", "format": "cell-based", "in_short": "as §1"}}, "note": "The source made the active and inactive calls. No cut-off for these calls is given here.", "data": [{"smiles": "CC(C)(C)c1ccc(C(=O)NCc2ccc(NS(C)(=O)=O)cc2Cl)cc1", "values": [{"measurement": "Activity", "setting": "[1]", "result": "inactive"}, {"measurement": "Activity", "setting": "[2]", "result": "inactive"}, {"measurement": "remaining at 1 h, 10 µM", "setting": "[3]", "result": "> 50", "unit": "%"}, {"measurement": "Emax", "setting": "[4]", "result": 30, "unit": "%"}, {"measurement": "Activity", "setting": "[5]", "result": "inactive"}, {"measurement": "Activity", "setting": "[6]", "result": 222, "unit": "%"}, {"measurement": "Activity", "setting": "[7]", "result": "inactive"}, {"measurement": "Activity", "setting": "[8]", "result": "inactive"}, {"measurement": "Drug metabolism", "setting": "[9]", "result": "Metabolite_Notdetected"}, {"measurement": "Activity", "setting": "[10]", "result": "inactive"}, {"measurement": "Activity", "setting": "[11]", "result": 325, "unit": "%"}, {"measurement": "Emax", "setting": "[12]", "result": 35, "unit": "%"}, {"measurement": "Activity", "setting": "[13]", "result": 50, "unit": "%"}, {"measurement": "Activity", "setting": "[14]", "result": "Not Active"}]}]}
